Measured values published in ChEMBL document CHEMBL1123109, “Alkyl esters of 3-adenin-9-yl-2-hydroxypropanoic acid: a new class of broad-spectrum antiviral agents” (1985).
≈ marks a conversion by molar mass, not a printed value.

Assays:
Format in all cases: functional
[1] = system: Vesicular stomatitis virus; test: Inhibition of Vesicular stomatitis virus induced cytopathicity in Vero cells.
Summary of the method: (§1)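 Vesicular stomatitis virus was inoculated at 100 CCID50 (100× the dose infecting 50% of cells) in each cell type: human embryonic skin-muscle fibroblasts, LR-strain trisomy-21 fibroblasts, HEp-2, CV-1, BS-C-1, Balb/3T3, RK13, human kidney, HeLa and Vero. CPE was read at 1–2 days in every cell type, once complete in untreated infected controls. The MIC is the concentration giving a 50% reduction in cytopathogenicity.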

[2] = system: Coxsackievirus B4; test: Inhibition of Coxsackie B4 virus induced cytopathicity in HeLa cells.; conditions: Enterovirus B
[3] = system: Vesicular stomatitis virus; test: Inhibition of Vesicular stomatitis virus induced cytopathicity in PRK cells.
[4] = system: Human alphaherpesvirus 1; test: Inhibition of HSV-1 induced cytopathicity in PRK cells.
[5] = system: Vesicular stomatitis virus; test: Inhibition of Vesicular stomatitis virus induced cytopathicity in HeLa cells.; summary of the method: as §1
[6] = system: PRK; test: Cytotoxic concentration against PRK cells.; conditions: Oryctolagus cuniculus
Summary of the method: (§2)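 Uninfected cells were incubated with compound for the same duration as the matching antiviral assay. The minimum cytotoxic concentration is the lowest one causing a microscopically detectable change in normal cell morphology.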

[7] = system: Vaccinia virus; test: Inhibition of Vaccinia virus induced cytopathicity in PRK cells.; conditions: Orthopoxvirus vaccinia
[8] = system: Mammalian orthoreovirus 1; test: Inhibition of Reo virus-1 induced cytopathicity in vero cells.
[9] = system: Sindbis virus; test: Inhibition of Sindbis virus induced cytopathicity in vero cells.
[10] = system: Vesicular stomatitis virus; test: Inhibition of Vesicular stomatitis virus induced cytopathicity in CV-1 cells.; summary of the method: as §1
[11] = system: Vero; test: Cytotoxic concentration against Vero cells.; conditions: Chlorocebus sabaeus; summary of the method: as §2
[12] = system: Vesicular stomatitis virus; test: Inhibition of Vesicular stomatitis virus induced cytopathicity in BS-C-1 cells.; summary of the method: as §1
[13] = system: Measles morbillivirus; test: Inhibition of Measles virus induced cytopathicity in vero cells.
[14] = system: Human respirovirus 3; test: Inhibition of parainfluenza virus-3 induced cytopathicity in vero cells.
[15] = system: Vesicular stomatitis virus; test: Inhibition of Vesicular stomatitis virus induced cytopathicity in HEp-2 cells.; summary of the method: as §1
[16] = system: Poliovirus 1; test: Inhibition of polio virus 1 induced cytopathicity in HeLa cells.; conditions: Enterovirus C
[17] = system: Vesicular stomatitis virus; test: Inhibition of Vesicular stomatitis virus induced cytopathicity in RK13 cells.; summary of the method: as §1
[18] = system: HeLa; test: Cytotoxic concentration against HeLa cells.; conditions: Homo sapiens; summary of the method: as §2
[19] = system: Vesicular stomatitis virus; test: Inhibition of Vesicular stomatitis virus induced cytopathicity in E6SM cells.; summary of the method: as §1
[20] = system: Vesicular stomatitis virus; test: Inhibition of Vesicular stomatitis virus induced cytopathicity in T-21 cells.; summary of the method: as §1
[21] = system: Vesicular stomatitis virus; test: Inhibition of Vesicular stomatitis virus induced cytopathicity in BALB/3T3 cells.; conditions: in Mus musculus; summary of the method: as §1
[22] = system: HK; test: Minimum inhibitory concentration which is required to reduce virus-induced cytopathogenicity by 50% against Vesicular stomatitis virus in human kidney,; summary of the method: as §1

Row | SMILES | MIC [1] | MIC [2] | MIC [3] | MIC [4] | MIC [5] | MCC [6] | MIC [7] | MIC [8] | MIC [9] | MIC [10] | MCC [11] | MIC [12] | MIC [13] | MIC [14] | MIC [15] | MIC [16] | MIC [17] | MCC [18] | MIC [19] | MIC [20] | other results
1 | COCCOC(=O)C(O)Cn1cnc2c(N)ncnc21 (centres undefined) | 300 µg/mL (≈ 1070 µM) | > 400 µg/mL | 7 µg/mL (≈ 24.9 µM) | > 400 µg/mL | 20 µg/mL (≈ 71.1 µM) | > 400 µg/mL | 30 µg/mL (≈ 107 µM) | 70 µg/mL (≈ 249 µM) | > 400 µg/mL | > 400 µg/mL | > 400 µg/mL | > 400 µg/mL | 400 µg/mL (≈ 1420 µM) | 300 µg/mL (≈ 1070 µM) | 7 µg/mL (≈ 24.9 µM) | > 400 µg/mL | 70 µg/mL (≈ 249 µM) | > 400 µg/mL | 7 µg/mL (≈ 24.9 µM) | 15 µg/mL (≈ 53.3 µM) | MIC [21]: > 400 µg/mL; MIC [22]: > 400 µg/mL
2 | Nc1ncnc2c1ncn2CC(O)C(=O)OCc1ccco1 (centres undefined) | > 40 µg/mL | > 40 µg/mL | 15 µg/mL (≈ 49.5 µM) | > 40 µg/mL | 7 µg/mL (≈ 23.1 µM) | 40 µg/mL | 10 µg/mL (≈ 33 µM) | 30 µg/mL (≈ 98.9 µM) | > 40 µg/mL | > 40 µg/mL | 40 µg/mL | > 40 µg/mL | > 40 µg/mL | 15 µg/mL (≈ 49.5 µM) | 4 µg/mL (≈ 13.2 µM) | > 40 µg/mL | > 40 µg/mL | 40 µg/mL | 40 µg/mL (≈ 132 µM) | 7 µg/mL (≈ 23.1 µM) | MIC [21]: > 40 µg/mL; MIC [22]: > 40 µg/mL
3 | CC(C)(C)OC(=O)C(O)Cn1cnc2c(N)ncnc21 (centres undefined) | > 400 µg/mL | > 400 µg/mL | 150 µg/mL (≈ 537 µM) | > 400 µg/mL | 150 µg/mL (≈ 537 µM) | > 400 µg/mL | 150 µg/mL (≈ 537 µM) | 150 µg/mL (≈ 537 µM) | > 400 µg/mL | > 400 µg/mL | > 400 µg/mL | > 400 µg/mL | 150 µg/mL (≈ 537 µM) | 150 µg/mL (≈ 537 µM) | 40 µg/mL (≈ 143 µM) | > 400 µg/mL | 30 µg/mL (≈ 107 µM) | > 400 µg/mL | 150 µg/mL (≈ 537 µM) | 15 µg/mL (≈ 53.7 µM) | MIC [21]: > 400 µg/mL; MIC [22]: > 400 µg/mL
4 | Nc1ncnc2c1ncn2CC(O)C(=O)OC1CCCCC1 (centres undefined) | > 100 µg/mL | > 100 µg/mL | 1 µg/mL (≈ 3.28 µM) | 100 µg/mL (≈ 328 µM) | 30 µg/mL (≈ 98.3 µM) | 100 µg/mL | 3 µg/mL (≈ 9.83 µM) | 7 µg/mL (≈ 22.9 µM) | > 100 µg/mL | > 200 µg/mL | 100 µg/mL | 40 µg/mL (≈ 131 µM) | 15 µg/mL (≈ 49.1 µM) | > 40 µg/mL | 2 µg/mL (≈ 6.55 µM) | > 100 µg/mL | 70 µg/mL (≈ 229 µM) | 100 µg/mL | 7 µg/mL (≈ 22.9 µM) | 1 µg/mL (≈ 3.28 µM) | MIC [21]: 70 µg/mL (≈ 229 µM); MIC [22]: > 200 µg/mL
5 | CCOC(=O)C(O)Cn1cnc2c(N)ncnc21 (centres undefined) | 400 µg/mL (≈ 1590 µM) | > 400 µg/mL | 1 µg/mL (≈ 3.98 µM) | > 400 µg/mL | 4 µg/mL (≈ 15.9 µM) | > 400 µg/mL | 3 µg/mL (≈ 11.9 µM) | 40 µg/mL (≈ 159 µM) | > 400 µg/mL | > 400 µg/mL | > 400 µg/mL | > 400 µg/mL | 20 µg/mL (≈ 79.6 µM) | 20 µg/mL (≈ 79.6 µM) | 7 µg/mL (≈ 27.9 µM) | > 400 µg/mL | 2 µg/mL (≈ 7.96 µM) | > 400 µg/mL | 7 µg/mL (≈ 27.9 µM) | 1 µg/mL (≈ 3.98 µM) | MIC [21]: > 400 µg/mL; MIC [22]: 200 µg/mL (≈ 796 µM)
6 | CC(C)OC(=O)C(O)Cn1cnc2c(N)ncnc21 (centres undefined) | 200 µg/mL (≈ 754 µM) | > 400 µg/mL | 3 µg/mL (≈ 11.3 µM) | > 400 µg/mL | 30 µg/mL (≈ 113 µM) | > 400 µg/mL | 3 µg/mL (≈ 11.3 µM) | 40 µg/mL (≈ 151 µM) | > 400 µg/mL | > 400 µg/mL | > 400 µg/mL | > 400 µg/mL | 150 µg/mL (≈ 565 µM) | 70 µg/mL (≈ 264 µM) | 7 µg/mL (≈ 26.4 µM) | > 400 µg/mL | 1 µg/mL (≈ 3.77 µM) | > 400 µg/mL | 3 µg/mL (≈ 11.3 µM) | 1 µg/mL (≈ 3.77 µM) | MIC [21]: > 400 µg/mL; MIC [22]: 300 µg/mL (≈ 1130 µM)
7 | CCC(C)OC(=O)C(O)Cn1cnc2c(N)ncnc21 (centres undefined) | 150 µg/mL (≈ 537 µM) | > 400 µg/mL | 1 µg/mL (≈ 3.58 µM) | > 400 µg/mL | 30 µg/mL (≈ 107 µM) | > 400 µg/mL | 3 µg/mL (≈ 10.7 µM) | 70 µg/mL (≈ 251 µM) | 300 µg/mL (≈ 1070 µM) | > 400 µg/mL | > 400 µg/mL | > 400 µg/mL | 40 µg/mL (≈ 143 µM) | 200 µg/mL (≈ 716 µM) | 7 µg/mL (≈ 25.1 µM) | > 400 µg/mL | 15 µg/mL (≈ 53.7 µM) | > 400 µg/mL | 1 µg/mL (≈ 3.58 µM) | 1 µg/mL (≈ 3.58 µM) | MIC [21]: > 400 µg/mL; MIC [22]: > 400 µg/mL
